Results from ChEMBL document CHEMBL2093137, “WHO-TDR NTD Screening”.
In brackets after ≈: the same amount, converted by molar mass.

Tests used:
[1] = WHO-TDR: Cytotoxicity; type: toxicity, cell-based; conditions: human, MRC5 cells
[2] = system: Leishmania infantum; assay: WHO-TDR: Leishmaniasis; type: functional, organism-based, Mus musculus; conditions: Macrophage
Method in brief: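 Antiparasitic potency, reported as IC50, was measured against intracellular Leishmania infantum amastigotes. The parasite strain was MHOM/MA(BE)/67, and murine peritoneal macrophages served as host cells for the screen of a 10,000-compound diverse library from Life Chemicals.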

[3] = system: Trypanosoma brucei brucei; assay: WHO-TDR: Human African Trypanosomiasis (HAT); type: functional, organism-based; conditions: Squib-427
Method in brief: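 Antiparasitic potency is reported as IC50. The screen covered 10,000 compounds from a diverse Life Chemicals library, filtered for drug-likeness and reactive groups, tested on whole bloodstream-form Trypanosoma brucei of the Squib 427 strain.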

[4] = system: Onchocerca lienalis; assay: (§1) WHO-TDR: Onchocerciasis; type: functional; set-up: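 at 12.5 µM on microfilariae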
Method in brief: (§2)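 Whole-organism screen of a 10,000-compound diverse library from Life Chemicals, filtered for drug-likeness and reactive groups, against microfilariae of Onchocerca ochengi or Onchocerca lienalis, used as animal-pathogen stand-ins for the human parasite. The assay followed previously published standard procedures, with reference drugs as positive controls. Activity is reported as percent inhibition and as IC50.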

[5] = system: Trypanosoma cruzi; assay: WHO-TDR: Chagas disease; type: functional, organism-based, Homo sapiens; conditions: MRC5
Method in brief: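 Intracellular amastigotes of the Trypanosoma cruzi Tulahuen CL2 beta-galactosidase strain, grown in MRC-5SV2 human lung fibroblast host cells, were tested in a whole-organism screen. The compounds came from a 10,000-member diverse Life Chemicals library that had been filtered for drug-likeness and reactive groups. Previously published standard procedures were followed, with a reference drug as positive control, and potency is reported as IC50.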

[6] = system: Plasmodium falciparum K1; assay: WHO-TDR: Malaria; type: functional, organism-based, Homo sapiens; conditions: Erythrocyte
Method in brief: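 Antiplasmodial potency, expressed as IC50, was measured in a whole-organism assay on intra-erythrocytic Plasmodium falciparum K1 in human red blood cells. The screened library held 10,000 diverse compounds from Life Chemicals.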

[7] = system: Schistosoma mansoni; assay: WHO-TDR: Schistosomiasis; type: functional; set-up: concentration or dose not given beside the values
Method in brief: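 Whole-organism screen of a 10,000-compound diverse library from Life Chemicals, filtered for drug-likeness and reactive groups, against larval and/or adult worms of Schistosoma mansoni Puerto Rican strain. The assay followed previously published standard procedures, with a reference drug as positive control. Activity is reported as percent inhibition and as IC50.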

[8] = system: Onchocerca ochengi; assay: as §1; type: functional; set-up: concentration or dose not given beside the values; method in brief: as §2;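 note: at 12.5 µM on microfilariae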
[9] = system: Brugia malayi; assay: WHO-TDR: Lymphatic Filariasis; type: functional; set-up: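 tested at 10 µM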
Method in brief: as §2, with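 “Brugia malayi microfilariae.” for “microfilariae of Onchocerca ochengi or Onchocerca lienalis, used as animal-pathogen stand-ins for the human parasite.”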

| SMILES | IC50 [1] [µg/mL] | IC50 [2] [µg/mL] | IC50 [3] [µg/mL] | % Inhibition [4] [%] | IC50 [5] [µg/mL] | IC50 [6] [µg/mL] | % Inhibition [7] [%] | % Inhibition [8] [%] | % Inhibition [9] [%] |
| --- | --- | --- | --- | --- | --- | --- | --- | --- | --- |
| CN(C)CCCN(C(=O)c1ccc2c(c1)CCCC2)c1nc2ccc(Br)cc2s1 | 2.1 (≈ 4.44 µM) | 0.791 (≈ 1.67 µM) | 0.483 (≈ 1.02 µM) | 0 | 3.21 (≈ 6.78 µM) | 1.16 (≈ 2.46 µM) | 66.7 |  |  |
| NC(=O)c1ccc(NC(=O)c2c[nH]c(=O)n(-c3ccc(F)cc3)c2=O)cc1 | > 11 | 0.358 (≈ 0.971 µM) | > 11 | 0 | > 11 | > 11 | 0 |  |  |
| COC(=O)c1c(NC(=O)c2nc3ccccc3s2)sc2c1CC(C)(C)NC2(C)C | > 12.9 | > 12.9 | 0.216 (≈ 0.503 µM) | -1 | > 12.9 | > 12.9 | 0 |  |  |
| CCNc1cc(C)nc(Nc2ccc(NS(=O)(=O)c3ccc4nc(C)sc4c3)cc2)n1 | 0.543 (≈ 1.19 µM) | > 13.6 | 4.31 (≈ 9.49 µM) | 33.4 | 0.404 (≈ 0.889 µM) | 1.18 (≈ 2.6 µM) | 58.3 |  |  |
| COc1ccc(S(=O)(=O)NCC(c2cccnc2)N2CCN(Cc3ccccc3)CC2)cc1C (centres undefined) | > 14.4 | 7.47 (≈ 15.5 µM) | 5.04 (≈ 10.5 µM) | 0 | 0.835 (≈ 1.74 µM) | 1.81 (≈ 3.78 µM) | 0 |  |  |
| CCOc1ccc2nc(N(CCN(C)C)C(=O)c3cc4ccccc4cc3OC)sc2c1 | 4.28 (≈ 9.53 µM) | 4.72 (≈ 10.5 µM) | 0.35 (≈ 0.779 µM) | 0 | 0.425 (≈ 0.945 µM) | 1.82 (≈ 4.04 µM) | 0 |  |  |
| O=S(=O)(NCC(c1cccnc1)N1CCN(Cc2ccccc2)CC1)c1ccc(Cl)cc1 (centres undefined) | > 14.1 | > 14.1 | > 14.1 | 0 | 0.633 (≈ 1.34 µM) | 2.18 (≈ 4.63 µM) | 0 |  |  |
| CN(C)CCCN(C(=O)c1nc2ccccc2s1)c1nc2c(Cl)cccc2s1 | 0.526 (≈ 1.22 µM) | 4.54 (≈ 10.5 µM) | 0.352 (≈ 0.817 µM) | 0 | 0.239 (≈ 0.555 µM) | 0.398 (≈ 0.923 µM) | 33.3 |  |  |
| COc1ccc(-c2nnc(NC(=O)c3cccc(C(F)(F)F)c3)o2)cc1 | 10.1 (≈ 27.9 µM) | > 10.9 | > 10.9 | 0 | 0.844 (≈ 2.32 µM) | > 10.9 | 0 |  |  |
| O=C(NCCc1csc(-c2ccccc2)n1)C1CCCC1 | > 9.01 | > 9.01 | 0.152 (≈ 0.506 µM) | 0 | 0.345 (≈ 1.15 µM) | > 9.01 | 0 |  |  |
| CCOC(=O)CNC(=O)CSc1nnc(NC(=O)c2ccccc2Cl)s1 | 3.81 (≈ 9.19 µM) | 4.16 (≈ 10 µM) | 0.237 (≈ 0.572 µM) | 13.3 | 4.41 (≈ 10.6 µM) | 0.848 (≈ 2.04 µM) | 0 |  |  |
| CCN(CC)CCSc1ccc(-c2sc(-c3ccc(F)cc3)nc2C)nn1 | > 12.1 | 3.82 (≈ 9.49 µM) | 0.314 (≈ 0.78 µM) | 6.7 | 3.25 (≈ 8.09 µM) | 0.5 (≈ 1.24 µM) | 0 |  |  |
| COc1ccc(C(=O)Nc2nnc(SCC(=O)NCc3ccccc3Cl)s2)c(OC)c1 | > 14.4 | > 14.4 | 4.66 (≈ 9.73 µM) | 0 | > 14.4 | 3.64 (≈ 7.61 µM) | 100 |  |  |
| O=C(Nc1nc(-c2ccccn2)cs1)c1cc(Cl)sc1Cl | 3.89 (≈ 10.9 µM) | > 10.7 | 0.182 (≈ 0.511 µM) | 80 | 0.069 (≈ 0.194 µM) | > 10.7 |  |  |  |
| COc1cccc(NC(=O)CSc2nc(-c3ccccc3Cl)ns2)c1 | > 11.8 | > 11.8 | > 11.8 | 6.7 | > 11.8 | 0.24 (≈ 0.612 µM) |  |  |  |
| CCOc1ccc(-c2ccc(=O)n(CCCC(=O)Nc3ccccc3SC)n2)cc1 | > 12.7 | > 12.7 | > 12.7 |  | 8.92 (≈ 21.1 µM) | > 12.7 | 0 | 100 | 0 |

| SMILES | IC50 [1] [µg/mL] | IC50 [2] [µg/mL] | IC50 [3] [µg/mL] | % Inhibition [4] [%] | IC50 [5] [µg/mL] | IC50 [6] [µg/mL] | % Inhibition [7] [%] | % Inhibition [8] [%] | % Inhibition [9] [%] |
| --- | --- | --- | --- | --- | --- | --- | --- | --- | --- |
| CCc1cccc2sc(NC(=O)C3CCCCN3S(C)(=O)=O)nc12 (centres undefined) | > 11 | > 11 | 3.09 (≈ 8.4 µM) |  | 3.8 (≈ 10.3 µM) | > 11 | 0 | 100 | 0 |
| Cc1cc(C(=O)Nc2nnc(-c3ccco3)o2)on1 | > 7.81 | > 7.81 | > 7.81 |  | > 7.81 | > 7.81 | 25 | 100 | 20 |
| Cc1ccnc(Nc2ccc(NCCNS(=O)(=O)c3cccc(Cl)c3)nn2)c1 | > 12.6 | > 12.6 | 4.02 (≈ 9.6 µM) |  | > 12.6 | > 12.6 | 0 | 100 | 0 |
| Cc1ccc(S(=O)(=O)N(C)CC(O)COc2c(C)cc(C)cc2C)cc1 (centres undefined) | > 11.3 | > 11.3 | 9.55 (≈ 25.3 µM) |  | 3.81 (≈ 10.1 µM) | > 11.3 | 0 | 100 | 0 |
| O=C(c1ccc2c(c1)OCCO2)N(CCCn1ccnc1)c1nc2c(F)cccc2s1 | 6.23 (≈ 14.2 µM) | > 14.2 | 4.56 (≈ 10.4 µM) |  | 3.6 (≈ 8.22 µM) | 1.35 (≈ 3.08 µM) | 0 | 100 | 0 |
| O=C(c1ccc2c(c1)OCO2)C1C(=O)N(c2ccccc2)N=C1c1ccccc1 (centres undefined) | 6.6 (≈ 17.2 µM) | > 11.5 | 3.32 (≈ 8.63 µM) |  | > 11.5 | > 11.5 | 0 | 100 | 0 |
| CSc1ccc2nc(N(Cc3cccnc3)C(=O)c3ccc(C(C)(C)C)cc3)sc2c1 | 7.16 (≈ 16 µM) | > 13.4 | > 13.4 |  | 0.556 (≈ 1.24 µM) | 0.145 (≈ 0.324 µM) | 0 | 25 | 0 |
| CCc1nnc(NS(=O)(=O)c2ccc(NC(=O)c3nc4ccccc4s3)cc2)s1 | > 13.4 | > 13.4 | > 13.4 |  | > 13.4 | > 13.4 | 0 | 100 | 0 |
| CN(C)C(CNS(=O)(=O)c1ccc2c(c1)CCCC2)c1ccc(F)cc1 (centres undefined) | > 11.3 | > 11.3 | 2.99 (≈ 7.95 µM) |  | 4.67 (≈ 12.4 µM) | > 11.3 | 0 | 100 | 0 |
| CCOC(=O)N1CCc2nc(NC(=O)CCCS(=O)(=O)c3ccc(F)cc3)sc2C1 | > 13.7 | > 13.7 | > 13.7 |  | > 13.7 | 6.65 (≈ 14.6 µM) | 0 | 100 | 0 |
| O=C(COc1ccc(Cl)cc1)NCCCn1nc(-c2ccc(F)cc2)ccc1=O | > 12.5 | > 12.5 | > 12.5 |  | > 12.5 | > 12.5 | 16.7 | 100 | 0 |
| COc1ccc(OC)c2sc(N(CC3CCCO3)C(=O)c3ccn(C)n3)nc12 (centres undefined) | > 12.1 | 0.391 (≈ 0.971 µM) | > 12.1 |  | > 12.1 | > 12.1 | 16.7 | 0 | 0 |
| CCOC(=O)c1sc(-c2ccccc2)cc1NC(=O)c1ccnn1C | > 10.7 | 0.345 (≈ 0.971 µM) | > 10.7 |  | > 10.7 | > 10.7 | 0 | 0 | 0 |
| Cc1cccc(Nc2ccc(NCCNS(=O)(=O)c3ccc(F)cc3)nn2)n1 | > 12.1 | > 12.1 | 4.06 (≈ 10.1 µM) |  | > 12.1 | 0.582 (≈ 1.45 µM) | 0 | 100 | 50 |
| COc1ccc(C(CNS(=O)(=O)c2ccc(Cl)s2)N2CCOCC2)cc1 (centres undefined) | > 12.5 | > 12.5 | > 12.5 |  | > 12.5 | > 12.5 | 0 | 100 | 0 |
| Cc1ccnc(Nc2ccc(NCCNC(=O)Nc3ccc(F)cc3)nn2)c1 | > 11.4 | > 11.4 | > 11.4 |  | > 11.4 | > 11.4 | 0 | 100 | 0 |
